# From PMC7941214 (Journal of medicinal chemistry, 2019)
# Where “and” joins values, the source holds several entries; their conditions need not be identical. Equal entries are not always repeated.
# Experiments:
# [1] = Log P determination; settings: n-octanol/water, Au by FAAS
# [2] = system: E. coli ATCC 25922; assay: Broth microdilution MIC/MBC, E. coli; assay type: cell-based, Escherichia coli; settings: for MIC E. coli ATCC 25922: value before the parentheses, two values = two repeats; for MBC E. coli ATCC 25922: value in parentheses
# In short: (§1)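 CLSI broth microdilution in cation-adjusted Mueller–Hinton broth. Log-phase cultures were diluted to 7.5 × 10^5 CFU/mL, then mixed 1:1 with 2-fold serial dilutions of gold complexes from DMSO or water stocks, in triplicate, and held 37 °C, 18 h, static. MIC: lowest concentration giving >90% inhibition by OD600 against medium-only and bacteria-only wells. […] E. coli ATCC 25922 quality control was checked each run with ciprofloxacin and […].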
# [3] = system: S. aureus JE2 (USA300); assay: Broth microdilution MIC/MBC, S. aureus; assay type: cell-based, Staphylococcus aureus; settings: for MIC S. aureus JE2 (USA300): value before the parentheses, two values = two repeats; for MBC S. aureus JE2 (USA300): value in parentheses
# In short: as §1
# [4] = system: E. faecium ATCC 700221; assay: Broth microdilution MIC/MBC, E. faecium; assay type: cell-based, Enterococcus faecium; settings: for MBC E. faecium ATCC 700221: value in parentheses; for MIC E. faecium ATCC 700221: value before the parentheses, two values = two repeats
# In short: as §1
# [5] = system: A. baumannii NCTC 13420; assay: Broth microdilution MIC/MBC, A. baumannii; assay type: cell-based, Acinetobacter baumannii; settings: for MIC A. baumannii NCTC 13420: value before the parentheses, two values = two repeats; for MBC A. baumannii NCTC 13420: value in parentheses
# [6] = system: P. aeruginosa NCTC 13437; assay: Broth microdilution MIC/MBC, P. aeruginosa; assay type: cell-based, Pseudomonas aeruginosa; settings: for MIC P. aeruginosa NCTC 13437: value before the parentheses, two values = two repeats; for MBC P. aeruginosa NCTC 13437: value in parentheses
# In short: as §1
# [7] = system: K. pneumoniae ATCC 700603; assay: Broth microdilution MIC/MBC, K. pneumoniae; assay type: cell-based, Klebsiella pneumoniae; settings: for MIC K. pneumoniae ATCC 700603: value before the parentheses, two values = two repeats; for MBC K. pneumoniae ATCC 700603: value in parentheses
# In short: as §1
# [8] = system: E. cloacae NCTC 13405; assay: Broth microdilution MIC/MBC, E. cloacae; assay type: cell-based, Enterobacter cloacae; settings: for MIC E. cloacae NCTC 13405: value before the parentheses, two values = two repeats; for MBC E. cloacae NCTC 13405: value in parentheses
# In short: as §1
Compound,log P [1],MIC E. coli ATCC 25922 [2],MIC S. aureus JE2 (USA300) [3],MBC S. aureus JE2 (USA300) [3],MBC E. faecium ATCC 700221 [4],MIC A. baumannii NCTC 13420 [5],MIC P. aeruginosa NCTC 13437 [6],MIC K. pneumoniae ATCC 700603 [7],MIC E. cloacae NCTC 13405 [8],MBC E. coli ATCC 25922 [2],MBC A. baumannii NCTC 13420 [5],MBC P. aeruginosa NCTC 13437 [6],MBC E. cloacae NCTC 13405 [8],MIC E. faecium ATCC 700221 [4],MBC K. pneumoniae ATCC 700603 [7],"fold enhancement of activity over auranofin, E. cloacae ([8]; vs auranofin)"
"CC(=O)OCC1O[C@@H]([S][Au-][P+](c2ccc(F)cc2)(c2ccc(F)cc2)c2ccc(F)cc2)C(OC(C)=O)[C@@H](OC(C)=O)[C@@H]1OC(C)=O (stereo partly drawn) [Compound 35, (2,3,4,6-Tetra-O-acety/-1-thio-β-D-glucopyranosato)(tris(4-fluorophenyl)phosphine) Gold(I)]",>3.04,>292 µM,1 µM,2 µM,5 µM,>292 µM,>292 µM,>292 µM,>292 µM,,,,,,,
CC[PH](CC)(CC)[Au][S]C1OC(CO)C(OC2OC(CO)C(O)C(O)C2O)C(O)C1O (stereo not drawn) [Compound 14],−1.69,12 µM,,0.09 µM,0.4 µM,24 µM,381 µM,>381 µM,190 µM,12 µM,24 µM,381 µM,190 µM,,,
"CC(=O)OCC1O[C@@H]([S][Au-][P+](c2ccc(C(F)(F)F)cc2)(c2ccc(C(F)(F)F)cc2)c2ccc(C(F)(F)F)cc2)C(OC(C)=O)[C@@H](OC(C)=O)[C@@H]1OC(C)=O (stereo partly drawn) [Compound 36, (2,3,4,6-Tetra-O-acetyl-1-thio-β-D-glucopyranosato)(tris(4-(trifluoromethyl)phenylphosphine)) Gold(I)]",>3.55,>249 µM,4 µM,8 µM,62 µM,>249 µM,>249 µM,>249 µM,>249 µM,,,,,31 µM,,
"CC[PH](CC)(CC)[Au][S]C1OC(CO)C(O)C(O)C1O [Compound 10, (1-Thio-β-D-galatopyranosato)(triethylphosphine) Gold(I)]",−0.73,16 µM,0.02 µM,0.1 µM,0.5 µM,31 µM,251 µM,251 µM,63 µM,16 µM,31 µM,251 µM,63 µM,0.1 µM and 0.2 µM,251 µM,3
"CC[PH](CC)(CC)[Au][O]C1OC(CO)C(OC2OC(CO)C(O)C(O)C2O)C(O)C1O [Compound 13, [β-D-Galactopyranosyl-(1→4)-β-D-glucopyranosato]-(triethylphosphine) Gold(I)]",,24 µM,,0.09 µM,0.4 µM,24 µM and 48 µM,381 µM,381 µM,190 µM,24 µM,190 µM,381 µM,190 µM,0.09 µM,381 µM,
"Fc1ccc([PH+](c2ccc(F)cc2)c2ccc(F)cc2)cc1.[Cl][Au] [Compound 29, (Tris(4-fluorophenyl)phosphine)gold Chloride]",>4.04,>467 µM,,,4 µM,29 µM and 58 µM,>467 µM,>467 µM,>467 µM,,233 µM,,,2 µM and 4 µM,,
